Experimental data published in ChEMBL document CHEMBL3244028, “Synthesis and antiinflammatory activity of 6,11-dihydro-11-oxodibenzo[b,e]thiepinalkanoic acids and related compounds” (J Med Chem, 1978).

Columns and labels:
Mus musculus = experiment: Analgesic activity in mouse assessed as inhibition of phenylquinone-induced writhing administered orally 20 mins prior challenge relative to aspirin; assay type: functional
In short: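 Male mice, 18-20 g, dosed orally in "Government diluting fluid" vehicle, then given phenylquinone intraperitoneally 20 min later. Writhing observed over the following 10 min. Eight to ten mice per dose. Potency relative to aspirin taken from dose-response plots.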

Rattus norvegicus [1] = experiment: Antiinflammatory activity in rat assessed as inhibition of carrageenan-induced paw edema compound administered orally 1 hr prior challenge relative to phenylbutazone; assay type: functional
In short: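 Female rats, 80-90 g, given test agent in "Government diluting fluid" 1 h before carrageenan injection into one hind paw. Rats killed 4 h after dosing; both hind paws excised and weighed. Potency relative to phenylbutazone read from dose-response plots of percent weight increase of inflamed over noninflamed paw. Usually at least three doses, six rats per dose.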

Rattus norvegicus [2] = organism: Rattus norvegicus; experiment: Toxicity in rat assessed as gastric irritation (erosion) in starved rats; settings: in vivo
Rattus norvegicus [3] = experiment: Antiinflammatory activity in rat arthritis model assessed as inhibition of Freund's adjuvant-induced swelling compound administered orally bid for 17 days starting on day 1 of challenge measured on day 18 relative to naproxen; assay type: functional
Rattus norvegicus [4] = experiment: Antiinflammatory activity in rat assessed as inhibition of cotton pellet granuloma at 0.5 to 4 mg/kg/day, po administered for 7 days starting same day of challenge measured on day 7 relative to indomethacin; assay type: functional
In short: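 Cotton pellet granuloma in rats, by a modification of Meier's method. Vehicle "Government diluting fluid".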

Canis familiaris = experiment: Toxicity in dog assessed as emesis at 5 mg/kg, po administered as single dose; assay type: organism-based, Canis lupus familiaris; parameters: dose 5 mg/kg, route oral; settings: in vivo
In short: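 Dogs given one oral dose (5, 10 or 30 mg/kg). Animals watched for signs of gastrointestinal intolerance, including emesis.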

Compound	fold change (FC) (Mus musculus)	fold change (FC) (Rattus norvegicus [1])	ED50 (Rattus norvegicus [2]) [mg/kg]	fold change (FC) (Rattus norvegicus [3])	fold change (FC) (Rattus norvegicus [4])	Activity (Canis familiaris)
C1CCC(NC2CCCCC2)CC1.CC(C(=O)O)c1ccc2c(c1)CCc1ccccc1S2 (racemic)	5	3	–	–	–	–
CC(C(=O)O)c1ccc2c(c1)SCc1ccccc1C2=O (racemic)	20	115	2	70	2	Toxic
CC(C(=O)O)c1ccc2c(c1)SCc1sccc1C2=O (racemic)	20	13	–	–	–	–
O=C(O)Cc1ccc2c(c1)CCc1ccccc1O2	1	0.4	–	–	–	–
O=C(O)Cc1ccc2c(c1)C=Cc1ccccc1S2	<1	2	–	–	–	–
O=C(O)Cc1ccc2c(c1)Sc1ccccc1C=C2	<1	<0.2	–	–	–	–
C1CCC(NC2CCCCC2)CC1.CCC(C(=O)O)c1ccc2c(c1)SCc1ccccc1C2=O (stereo not given)	4	20	–	–	–	–
O=C(O)Cc1ccc2c(c1)Sc1ccccc1C(=O)C2	1	0.4	–	–	–	–
O=C(O)Cc1ccc2c(c1)Sc1ccccc1CC2	2	0.2	–	–	–	–
O=C(O)Cc1ccc2c(c1)CC(=O)c1ccccc1O2	<0.2	<0.6	–	–	–	–
O=C(O)Cc1ccc2c(c1)SCc1ccccc1C2O (racemic)	<0.3	<1	–	–	–	–
O=C(O)Cc1ccc2c(c1)CC(=O)c1ccccc1S2	1	0.4	–	–	–	–
O=C(O)Cc1ccc2c(c1)C(=O)c1ccccc1CS2	1.5	0.3	–	–	–	–
O=C(O)Cc1ccc2c(c1)SCc1sccc1C2=O	4	4	–	–	–	–
O=C(O)Cc1ccc2c(c1)S(=O)(=O)Cc1ccccc1C2=O	0.2	<0.2	–	–	–	–
O=C(O)Cc1ccc2c(c1)SCc1ccccc1C2=O [TIOPINAC]	14	40	–	10	0.8	Non-toxic
O=C(O)Cc1ccc2c(c1)CCc1ccccc1S2(=O)=O	1	0.4	–	–	–	–
O=C(O)Cc1ccc2c(c1)CSc1ccccc1C2=O	1	1	–	–	–	–
O=C(O)Cc1cccc2c1SCc1ccccc1C2=O	–	<0.4	–	–	–	–
O=C(O)Cc1ccc2c(c1)[S+]([O-])Cc1ccccc1C2=O (racemic)	<=0.5	0.5	–	–	–	–
O=C(O)Cc1ccc2c(c1)CCc1ccccc1[S+]2[O-] (racemic)	0.8	<=0.2	–	–	–	–
O=C(O)Cc1ccc2c(c1)C=Cc1ccccc1S2(=O)=O	0.4	0.4	–	–	–	–
O=C(O)Cc1ccc2c(c1)SCc1ccccc1C2	1	2	–	–	–	–
O=C(O)Cc1ccc2c(c1)C=Cc1ccccc1O2	0.3	<0.4	–	–	–	–
C1CCC(NC2CCCCC2)CC1.CC(C(=O)O)c1ccc2c(c1)CSc1ccccc1C2=O (stereo not given)	2.5	2	–	–	–	–
O=C(O)Cc1ccc2c(c1)CCc1ccccc1S2	3	7	–	0.5	0.07	–
